T cruzi repl = inhibitors of intracellular T. cruzi growth, primary screen, luminescence, NIH3T3 host cells. AID 1885, 2009. inhibition, % (no concentration beside the values). T. cruzi beta-gal in NIH3T3, 90 h. hit rate 1.4% among 300,000;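 active means mean inhibition across valid replicates above about 55%, limit read from the data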;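 further: signal also drops with host cell toxicity which is not excluded here; higher percent means less beta-gal luminescence so fewer parasites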
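assay system = mouse NIH/3T3 fibroblasts infected with β-gal-expressing T. cruzi Tulahuen C4 | input = 5,000 NIH/3T3 host cells per well | buffer or medium = DMEM plus 2% FBS | timing = 3 h host attachment, then at least 90 h co-culture | measured by = GalScreen luminescence, 60 min | evaluation = luminescence reflecting intracellular parasite burden, expressed as percent inhibition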
beta cell repl = inducers of MIN6 beta-cell proliferation, primary screen, ATP luminescence, uHTS; hit rate 0.29% among 330,000; proliferation, % at 10 µM; AID 2380, 2010; MIN6 cells proliferation, ATPlite luminescence, 48 h; cells starved in 0.2% serum; 100% = growth in 10% serum;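 active means compounds whose signal lies at least 3.5 SD above the mean of all wells on their plate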
H9c2 TAG inh = inhibitors of triacylglycerol accumulation, primary screen, cell-based, uHTS, fluorescence, H9c2 | H9c2 cells, Nile Red lipid (TAG) fluorescence; cells loaded with 200 µM oleic acid | inhibition, % at 12.5 µM | hit rate 0.66% among 230,000 | AID 651582, 2012;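 active means pattern-corrected inhibition of lipid staining of at least 50% with the nuclear-stain viability signal not falling by more than 50%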
iPSC survival up = enhancers of single-cell hiPSC survival, primary screen, ATPlite luminescence | 100% = ROCK inhibitor wells, 0% = DMSO | survival enhancement, % at 20 µM | hit rate 0.044% among 360,000 | AID 602274, 2012; in the data active means survival enhancement above about 18%;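 further: cells exposed to compounds for 16 hours before the ATP read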
PG9 Ab binder = binders of HIV-1 gp120 antibody PG9, primary screen, biochemical, TR-FRET; HIV-1 gp120 / PG9 antibody interaction; TR-FRET gp120-PG9 antibody binding; inhibition, % at 6.7 µM; hit rate 0.43% among 360,000; in the data active means inhibition above about 8.5%
NR1D1 modulator = modulators of Rev-erb alpha DNA binding, primary screen, biochemical, FITC-DNA, fluorescence polarization, uHTS | activity, % at 10 µM | hit rate 0.79% among 370,000 | Rev-erbα–FITC-DNA binding, 90 min | Nuclear receptor subfamily 1 group D member 1 (Homo sapiens), P20393;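 active means activity above about 14%, limit read from the data; passing the limit was not always enough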
Target sequence (P20393 whole entry, looked up): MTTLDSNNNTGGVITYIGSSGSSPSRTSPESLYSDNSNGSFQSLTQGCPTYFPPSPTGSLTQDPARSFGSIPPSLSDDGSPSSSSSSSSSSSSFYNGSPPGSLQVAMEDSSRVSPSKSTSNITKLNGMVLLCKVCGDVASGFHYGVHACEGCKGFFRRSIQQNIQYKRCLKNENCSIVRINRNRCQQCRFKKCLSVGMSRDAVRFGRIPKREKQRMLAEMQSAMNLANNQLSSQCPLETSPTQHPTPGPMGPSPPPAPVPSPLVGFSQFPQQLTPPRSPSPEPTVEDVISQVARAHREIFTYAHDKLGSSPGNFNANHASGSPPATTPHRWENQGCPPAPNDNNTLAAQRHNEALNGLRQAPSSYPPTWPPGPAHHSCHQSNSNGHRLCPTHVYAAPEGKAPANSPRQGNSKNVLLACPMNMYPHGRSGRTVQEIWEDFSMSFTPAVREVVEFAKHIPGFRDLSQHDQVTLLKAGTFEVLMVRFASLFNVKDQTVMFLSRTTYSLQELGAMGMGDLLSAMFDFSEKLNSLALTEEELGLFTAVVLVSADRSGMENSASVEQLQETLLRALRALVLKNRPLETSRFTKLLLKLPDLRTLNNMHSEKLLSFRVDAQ
NR1D1 mod conf = modulators of Rev-erb alpha DNA binding, confirmation, biochemical, FITC-DNA, fluorescence polarization, single point; shares compounds with NR1D1 modulator; 90 min; activation, % at 25 µM; hit rate 61% among 3,000;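 active means activation at or above a set limit, or at least 3 SD above the negative control mean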
RORg DNA counter = modulation of RORgamma DNA binding, dose response, counter-screen for Rev-erb alpha modulator project, biochemical, fluorescence polarization, FITC-DNA; shares compounds with NR1D1 modulator; purified RORgamma protein-FITC-DNA binding; hit rate 8% among 910; IC50, µM; AID 1259320, 2017;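 active means Compounds whose fitted half-maximal concentration for disrupting protein-DNA binding is below 10 micromolar; the record names Rev-erb in its text, so the target is in doubt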
Each line names hits and unclear results; the compound was inactive in the other large screens (follow-up assays come after a bar, where shown). The list is not random: actives were taken first. Their share in the collection is about 2.9%.

COc1cc(-c2cc(C(=O)NCCc3ccc(S(N)(=O)=O)cc3)c3ccccc3n2)cc(OC)c1OC	none
CN(C)c1ccc(C=C2C=C(c3ccccc3)OC2=O)cc1	NR1D1 modulator 32 (no result: T cruzi repl, beta cell repl) | NR1D1 mod conf inactive
Cc1ccc(S(=O)(=O)N2CCCCC2)cc1C(=O)Nc1ccccn1	none
Cc1ccc(-n2ncc3c(=O)[nH]c(SCC(=O)N4CC(=O)Nc5ccccc54)nc32)cc1	none (no result: T cruzi repl)
COc1ccc(-c2cc3c(=O)n(CC(=O)Nc4ccc(C(C)=O)cc4)ncn3n2)cc1	NR1D1 modulator 34.3 (no result: H9c2 TAG inh) | NR1D1 mod conf 41.3 | RORg DNA counter inactive
CCCCCN(C(=O)NC(=O)NC(C)CC)S(C)(=O)=O (stereo unspecified)	none (no result: H9c2 TAG inh)
CCN(CC)CCC(c1ccc(N(C)C)cc1)c1c(OC)cc(OC)c2c(-c3ccccc3)cc(=O)oc12 (stereo unspecified)	none (no result: T cruzi repl)
O=C(O)C1CCCCC1C(=O)NCCCCc1ccccc1 (stereo unspecified)	none (no result: H9c2 TAG inh)
CC(=O)c1sc(NC(=O)c2oc3ccc(F)cc3c2C)nc1C	NR1D1 modulator 54 (no result: T cruzi repl) | NR1D1 mod conf 46 | RORg DNA counter inactive
Cc1ccc(S(=O)(=O)N(C)c2ccc(OCC(=O)Nc3nc4c(ccc5ccccc54)s3)cc2)cc1	NR1D1 modulator 24 (no result: H9c2 TAG inh) | NR1D1 mod conf 27
Cc1nc(SCC(=O)NCc2ccccc2)c2oc3ccccc3c2n1	NR1D1 modulator 43.9 (no result: H9c2 TAG inh) | NR1D1 mod conf 188.7 | RORg DNA counter inactive
Cc1cc(=O)oc2cc(OCC3CC(c4ccc(Cl)cc4)=NO3)ccc12 (stereo unspecified)	NR1D1 modulator 80 (no result: H9c2 TAG inh) | NR1D1 mod conf 72 | RORg DNA counter inactive
Brc1cc2c(cc1-c1nc3ccccc3s1)OCO2	NR1D1 modulator 28 (no result: H9c2 TAG inh) | NR1D1 mod conf inactive
COc1ccccc1C(=O)Nc1cccc(NC(=O)c2ccccc2OC)n1	NR1D1 modulator 23 (no result: H9c2 TAG inh) | NR1D1 mod conf inactive
CCOC(=O)c1c(NC(=O)COC(=O)CCOc2ccc(OCC)cc2)sc(C(=O)N(C)C)c1C	none (no result: PG9 Ab binder, NR1D1 modulator)
O=C1NC(Cc2ccccc2)c2nc3ccc(Cl)cc3c(=O)n2-c2cc3ccccc3cc21 (stereo unspecified)	NR1D1 modulator 21.5 (no result: T cruzi repl, beta cell repl) | NR1D1 mod conf inactive
CCC(=O)N1CCN(c2ccc(NC(=O)c3ccc4c(c3)OCO4)cc2)CC1	none
Cc1c(CC(=O)O)c(=O)oc2cc(OCc3ccc(F)cc3Cl)ccc12	none (no result: H9c2 TAG inh)
O=C(NNc1c2ccccc2nc2ccccc12)c1cccc(O)c1	NR1D1 modulator 19.8 (no result: H9c2 TAG inh) | NR1D1 mod conf inactive
CCc1nc(SCC(=O)NC2CCCC2)c2oc3ccccc3c2n1	NR1D1 modulator 39.3 (no result: H9c2 TAG inh) | NR1D1 mod conf 56.0 | RORg DNA counter inactive
O=C(O)c1ccc(-c2ccc(/C=N/Nc3ccc([N+](=O)[O-])cc3)o2)cc1	NR1D1 modulator 21 | NR1D1 mod conf 18
COc1ccc(CCNC(=O)COC(=O)C2=NNC(=O)CC2)cc1	none (no result: T cruzi repl, beta cell repl)
Cc1c(Cc2ccc3c(c2)OCO3)sc(NC(=O)c2ccc3ccccc3c2)c1C(N)=O	NR1D1 modulator 22.7 | NR1D1 mod conf inactive
CCCc1nc(SCC(=O)NC2CC2)c2c(C)c(C)sc2n1	NR1D1 modulator 22 (no result: H9c2 TAG inh) | NR1D1 mod conf inactive
O=C(NCCc1ccc(Cl)cc1)c1ccc2nccnc2c1	NR1D1 modulator 14 | NR1D1 mod conf inactive
O=C(CSc1ncnc2c1oc1ccccc12)NC1CCCCC1	none
COc1ccc(C)c2sc(=NC(=O)c3cccc(N4C(=O)CCC4=O)c3)n(C)c12	NR1D1 modulator 42.5 | NR1D1 mod conf 23.5
CN(c1ccccc1)S(=O)(=O)c1ccc(-c2ccccc2)cc1	none
COc1ccccc1CN1C(=O)c2cccc3cccc(c23)C1=O	none (no result: H9c2 TAG inh)
COc1ccccc1C(=O)NNC(=O)c1cccc(Cl)c1	NR1D1 modulator 29 (no result: H9c2 TAG inh) | NR1D1 mod conf inactive
O=S(=O)(c1ccc(Br)cc1)N1CCN(c2cc(-c3ccccc3)nc3ncnn23)CC1	NR1D1 modulator 30 (no result: H9c2 TAG inh, PG9 Ab binder) | NR1D1 mod conf 26
COC(=O)C[C@@H]1CC[C@H]2[C@@H](COc3ccc(NC(=O)Nc4ccccc4)cc3C(=O)N2C)O1	none (no result: T cruzi repl, beta cell repl, H9c2 TAG inh, iPSC survival up, PG9 Ab binder)
COc1ccccc1NC(=O)c1sc2ncn(Cc3cccc(C)c3)c(=O)c2c1C	NR1D1 modulator 55 (no result: H9c2 TAG inh) | NR1D1 mod conf 54 | RORg DNA counter 1.1
Cc1nc(SCc2nc3c(F)cccc3[nH]2)c2oc3ccccc3c2n1	NR1D1 modulator 29.8 (no result: T cruzi repl) | NR1D1 mod conf 38.5 | RORg DNA counter inactive
CC(=O)Nc1cccc2c1C(=O)N(c1ccccc1C)C2=O	none
O=C(Nc1nnc(-c2ccccc2F)s1)C1CCN(S(=O)(=O)c2ccc(Cl)cc2)CC1	NR1D1 modulator 33 (no result: H9c2 TAG inh) | NR1D1 mod conf inactive
O=C(NCC1CCCO1)C(=O)N/N=C/c1ccccc1C(=O)O (stereo unspecified)	none (no result: H9c2 TAG inh)
CC(=O)N1N=C(c2cccc(Br)c2)OC12CCCC2	none
O=C(OCC(=O)N1CCCc2ccccc21)c1cc(Cl)ccc1O	NR1D1 modulator 24 | NR1D1 mod conf inactive
COc1cccc(/C=C/C(=O)c2ccc(NC3=NCCCS3)cc2)c1	none
COc1ccc(C)cc1S(=O)(=O)N(CC(=O)Nc1cccc([N+](=O)[O-])c1)c1ccc(C)c(C)c1	none (no result: H9c2 TAG inh)
CCOC(=O)c1c(NC(=O)C2CCN(S(=O)(=O)c3cccs3)CC2)sc(C)c1C	none
Cc1nc2ccccc2cc1C(=O)Nc1ccccc1Cl	none
N#C/C(=C\c1c(Oc2ccc(Cl)cc2)nc2ccccn2c1=O)C(=O)NC1CCS(=O)(=O)C1 (stereo unspecified)	none (no result: H9c2 TAG inh)
Brc1ccc2nc(-c3ccc(CN4CCC(c5nc6ccccc6[nH]5)CC4)cc3)c(-c3ccccc3)nc2c1	NR1D1 modulator 16.5 (no result: T cruzi repl, beta cell repl, H9c2 TAG inh, iPSC survival up) | NR1D1 mod conf 12.2
O=C(CCCn1c(=S)[nH]c2cc3c(cc2c1=O)OCO3)N1CCN(c2ccc(Cl)cc2)CC1	none
Cc1ccc(S(=O)(=O)c2nc(Nc3ccccc3C#N)sc2Cl)cc1	PG9 Ab binder 46, NR1D1 modulator 27 (no result: H9c2 TAG inh) | NR1D1 mod conf 36 | RORg DNA counter inactive
CC(=O)Nc1ccc(NC(=O)c2ccc(Cl)nc2)cc1	none
O=C(Nc1ccc(NS(=O)(=O)c2ccccc2)cc1)c1ccc(Cl)cc1	none
O=C(Nc1ccccc1)c1ccc(N2CCN(c3ccccc3)CC2)c(S(=O)(=O)N2CCOCC2)c1	T cruzi repl 56, NR1D1 modulator 61 (no result: H9c2 TAG inh) | NR1D1 mod conf 29

Bioassay records (PubChem)
